# PMC2266618 (The Journal of General Physiology, 2005)
# How the values were obtained:
# ASIC3 = conditions: ref Diochot et al., 2004, cited from earlier work
# ASIC1a = conditions: ref Diochot et al., 2004; cited from earlier work
# homomeric ASIC1a = biological target: T1, homomeric ASIC1a (Rattus norvegicus, UniProt P55926); experiment: Direct opening of ASIC1a channels by PcTx1; type: cell-based; conditions: 100 μM amiloride
# T1 sequence (P55926 1-526): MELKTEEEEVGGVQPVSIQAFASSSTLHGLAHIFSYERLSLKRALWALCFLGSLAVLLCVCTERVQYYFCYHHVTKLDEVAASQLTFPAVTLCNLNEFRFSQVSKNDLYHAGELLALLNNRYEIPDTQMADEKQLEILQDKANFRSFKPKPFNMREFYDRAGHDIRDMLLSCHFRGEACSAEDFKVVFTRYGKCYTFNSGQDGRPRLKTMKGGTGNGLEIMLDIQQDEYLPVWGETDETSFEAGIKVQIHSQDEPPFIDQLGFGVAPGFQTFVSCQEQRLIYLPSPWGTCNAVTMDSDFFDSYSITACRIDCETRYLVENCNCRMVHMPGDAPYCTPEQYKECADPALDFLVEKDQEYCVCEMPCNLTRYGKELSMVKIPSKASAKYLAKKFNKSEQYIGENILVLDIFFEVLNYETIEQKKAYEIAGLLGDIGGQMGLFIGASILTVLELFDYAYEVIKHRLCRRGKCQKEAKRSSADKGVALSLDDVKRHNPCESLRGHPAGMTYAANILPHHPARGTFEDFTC
# In short: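 Rat ASIC1a cRNA (0.01 ng) injected into stage V-VI Xenopus oocytes, kept 2-4 d in OR-2 (pH 7.3); whole-cell currents at -70 mV. The conditioning solution was switched from 1.8 to 0.1 mM Ca2+ (with 0.1 mM flufenamic acid) at pH 7.35, together with 100 nM test peptide toxin in 0.05% BSA. The transient inward current was tested with 100 µM amiloride.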
molecule,measurement,setting,value
APETx2,inhibition of ASIC3,ASIC3; inhibition during steady state (at pH 7.4),inhibits
same,affinity of the interaction with ASIC3,ASIC3,nanomolar affinity
same,inhibition of ASIC1a,ASIC1a,does not inhibit
N=C(N)NC(=O)c1nc(Cl)c(N)nc1N [amiloride],block of PcTx1-elicited currents by amiloride,"homomeric ASIC1a; 100 nM PcTx1 coapplied with pH 7.1, n = 3",could be blocked
same,block of PcTx1-elicited currents by amiloride,"homomeric ASIC1a; 100 nM PcTx1 with 0.1 mM Ca2+ at pH 7.35, n = 4",could be blocked
